Source: ChEMBL document CHEMBL4270565, “Design, synthesis and antimicrobial evaluation of propylene-tethered ciprofloxacin-isatin hybrids” (Eur J Med Chem, 2018)
Converted amounts (≈) assume the structure as drawn.

Key:
Proteus vulgaris = assay: Antibacterial activity against Proteus vulgaris ATCC 29905 after 18 to 24 hrs by two-fold serial dilution method; type: functional
Outline: (§1)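 Agar two-fold dilution MIC. Compounds were dissolved in 0.1 N NaOH and water, then serially diluted in melted Mueller-Hinton agar, with top concentrations starting at 128. Plates were inoculated at about 10 cfu and incubated at 35 °C for 18–24 h. MIC was taken as the lowest concentration giving 90% inhibition of growth.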

Morganella morganii = assay: Antibacterial activity against Morganella morganii ATCC 25830 after 18 to 24 hrs by two-fold serial dilution method; type: functional; outline: as §1
Serratia marcescens = assay: Antibacterial activity against Serratia marcescens ATCC 21074 after 18 to 24 hrs by two-fold serial dilution method; type: functional; outline: as §1
[1] = tested on: Acinetobacter calcoaceticus; assay: Antibacterial activity against Acinetobacter calcoaceticus ATCC 19606 after 18 to 24 hrs by two-fold serial dilution method; type: functional; outline: as §1
Enterococcus faecalis [2] = assay: Antibacterial activity against Enterococcus faecalis ATCC 29212 after 18 to 24 hrs by two-fold serial dilution method; type: functional; outline: as §1
Staphylococcus aureus [3] = assay: Antibacterial activity against methicillin-sensitive Staphylococcus aureus ATCC 29213 after 18 to 24 hrs by two-fold serial dilution method; type: functional
Outline: (§2)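 Agar two-fold serial dilution in Mueller-Hinton agar. Strains came from the Chinese Center for Disease Control and Prevention. Compounds were dissolved in 0.1 N NaOH and water, then diluted in melted agar to final levels stepping down from 128. Plates were inoculated with bacterial cfu and incubated at 35 C for 18–24 h. MIC is the lowest concentration giving 90% growth inhibition.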

Escherichia coli [4] = assay: Antibacterial activity against extended-spectrum beta-lactamase deficient Escherichia coli ATCC 25922 after 18 to 24 hrs by two-fold serial dilution method; type: functional; outline: as §1
Enterococcus faecium [5] = assay: Antibacterial activity against Enterococcus faecium ATCC 700221 after 18 to 24 hrs by two-fold serial dilution method; type: functional; outline: as §1
Klebsiella pneumoniae [6] = assay: Antibacterial activity against extended-spectrum beta-lactamase harboring Klebsiella pneumoniae ATCC 700603 after 18 to 24 hrs by two-fold serial dilution method; type: functional; outline: as §2
Citrobacter freundii = assay: Antibacterial activity against extended-spectrum beta-lactamase harboring Citrobacter freundii ATCC 43864 after 18 to 24 hrs by two-fold serial dilution method; type: functional; outline: as §2
Staphylococcus aureus [7] = assay: Antibacterial activity against methicillin-resistant Staphylococcus aureus ATCC 33591 after 18 to 24 hrs by two-fold serial dilution method; type: functional; outline: as §2
[8] = tested on: Staphylococcus epidermidis; assay: Antibacterial activity against methicillin-sensitive Staphylococcus epidermidis ATCC 12228 after 18 to 24 hrs by two-fold serial dilution method; type: functional; outline: as §1
Enterococcus faecium [9] = assay: Antibacterial activity against Enterococcus faecium 13-7 after 18 to 24 hrs by two-fold serial dilution method; type: functional; outline: as §1
[10] = tested on: Mycobacterium tuberculosis; assay: Antimycobacterial activity against Mycobacterium tuberculosis H37Rv after 7 days; type: functional; details: 168 h
Outline: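 Rapid direct susceptibility test in 48-well plates. Two-fold dilutions of compound from DMSO stocks were mixed with an equal volume of bacterial suspension. Medium-only wells served as growth controls and water-only wells as no-growth controls. Plates were sealed and held at 37 C in a humid box, and controls were checked at 3 days. MIC (90% growth inhibition) was read visually by high-magnification observation of the cells and re-read at 7 days.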

[11] = Cytotoxicity against African green monkey Vero cells assessed as reduction in cell viability after 72 hrs by MTT assay; type: cell-based; details: chlorocebus sabaeus
Outline: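 VERO cells were kept in MEM with Earle's salts and 10% FBS at 37 °C, 5% CO2. They were seeded in 96-well plates and allowed to recover for 24 h. Cells were then exposed to compounds in DMSO over a series from 1000 down to 4 for 72 h. Viability was read by MTT, and CC50 was calculated by Bliss analysis.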

Enterococcus faecalis [12] = assay: Antibacterial activity against Enterococcus faecalis ATCC 51299 after 18 to 24 hrs by two-fold serial dilution method; type: functional; outline: as §1
[13] = tested on: Stenotrophomonas maltophilia; assay: Antibacterial activity against Stenotrophomonas maltophilia ATCC 13636 after 18 to 24 hrs by two-fold serial dilution method; type: functional; outline: as §1
Enterobacter cloacae = assay: Antibacterial activity against Enterobacter cloacae ATCC 43560 after 18 to 24 hrs by two-fold serial dilution method; type: functional
Klebsiella pneumoniae [14] = assay: Antibacterial activity against extended-spectrum beta-lactamase deficient Klebsiella pneumoniae 15-2 after 18 to 24 hrs by two-fold serial dilution method; type: functional; outline: as §1
Escherichia coli [15] = assay: Antibacterial activity against extended-spectrum beta-lactamase harboring Escherichia coli ATCC 35218 after 18 to 24 hrs by two-fold serial dilution method; type: functional; outline: as §2
Providencia rettgeri = assay: Antibacterial activity against Providencia rettgeri ATCC 31052 after 18 to 24 hrs by two-fold serial dilution method; type: functional; outline: as §1
Pseudomonas aeruginosa = assay: Antibacterial activity against Pseudomonas aeruginosa ATCC 27853 after 18 to 24 hrs by two-fold serial dilution method; type: functional; outline: as §1
Klebsiella aerogenes = assay: Antibacterial activity against Enterobacter aerogenes ATCC 13048 after 18 to 24 hrs by two-fold serial dilution method; type: functional; outline: as §1
[16] = tested on: Staphylococcus epidermidis; assay: Antibacterial activity against methicillin-resistant Staphylococcus epidermidis 13-3 after 18 to 24 hrs by two-fold serial dilution method; type: functional; outline: as §2
Proteus mirabilis = assay: Antibacterial activity against Proteus mirabilis 13-1 after 18 to 24 hrs by two-fold serial dilution method; type: functional; outline: as §1

For CO/N=C1\C(=O)N(CCCN2CCN(c3cc4c(cc3F)c(=O)c(C(=O)O)cn4C3CC3)CC2)c2ccccc21, the MIC90 (Proteus vulgaris) was ≤ 0.03 µg/mL, the MIC90 (Morganella morganii) was ≤ 0.03 µg/mL and the MIC90 (Serratia marcescens) was 0.06 µg/mL (≈ 0.11 µM). The MIC90 [1] was 0.5 µg/mL (≈ 0.913 µM), the MIC90 (Enterococcus faecalis [2]) was 0.5 µg/mL (≈ 0.913 µM) and the MIC90 (Staphylococcus aureus [3]) was 0.125 µg/mL (≈ 0.228 µM). For the same compound, the MIC90 (Escherichia coli [4]) was ≤ 0.03 µg/mL, the MIC90 (Enterococcus faecium [5]) was 8 µg/mL (≈ 14.6 µM) and the MIC90 (Klebsiella pneumoniae [6]) was 0.5 µg/mL (≈ 0.913 µM). For the same compound, the MIC90 (Citrobacter freundii) was ≤ 0.03 µg/mL, the MIC90 (Staphylococcus aureus [7]) was 0.25 µg/mL (≈ 0.457 µM) and the MIC90 [8] was 0.125 µg/mL (≈ 0.228 µM). It also gave an MIC90 (Enterococcus faecium [9]) of 32 µg/mL (≈ 58.4 µM), an MIC90 [10] of 0.39 µg/mL (≈ 0.712 µM) and a CC50 at 72 h [11] of 32 µg/mL (≈ 58.4 µM). The MIC90 (Enterococcus faecalis [12]) was 1 µg/mL (≈ 1.83 µM), the MIC90 [13] was 0.06 µg/mL (≈ 0.11 µM) and the MIC90 (Enterobacter cloacae) was ≤ 0.03 µg/mL. The MIC90 (Klebsiella pneumoniae [14]) was ≤ 0.03 µg/mL, the MIC90 (Escherichia coli [15]) was ≤ 0.03 µg/mL and the MIC90 (Providencia rettgeri) was ≤ 0.03 µg/mL. The MIC90 (Pseudomonas aeruginosa) was 1 µg/mL (≈ 1.83 µM), the MIC90 (Klebsiella aerogenes) was ≤ 0.03 µg/mL and the MIC90 [16] was 2 µg/mL (≈ 3.65 µM). The MIC90 (Proteus mirabilis) was ≤ 0.03 µg/mL.
In the case of CO/N=C1\C(=O)N(CCCN2CCN(c3cc4c(cc3F)c(=O)c(C(=O)OCCCN3C(=O)/C(=N/OC)c5ccccc53)cn4C3CC3)CC2)c2ccccc21, the MIC90 (Proteus vulgaris) is reported as 32 µg/mL (≈ 41.9 µM), the MIC90 (Morganella morganii) is reported as 128 µg/mL (≈ 168 µM) and the MIC90 (Serratia marcescens) is reported as 64 µg/mL (≈ 83.8 µM). The MIC90 [1] was 128 µg/mL (≈ 168 µM), the MIC90 (Enterococcus faecalis [2]) was 64 µg/mL (≈ 83.8 µM) and the MIC90 (Staphylococcus aureus [3]) was 128 µg/mL (≈ 168 µM). For the same compound, the MIC90 (Escherichia coli [4]) was 4 µg/mL (≈ 5.24 µM), the MIC90 (Enterococcus faecium [5]) was 128 µg/mL (≈ 168 µM) and the MIC90 (Klebsiella pneumoniae [6]) was 64 µg/mL (≈ 83.8 µM). For the same compound, the MIC90 (Citrobacter freundii) was 64 µg/mL (≈ 83.8 µM), the MIC90 (Staphylococcus aureus [7]) was > 128 µg/mL and the MIC90 [8] was 32 µg/mL (≈ 41.9 µM). The MIC90 (Enterococcus faecium [9]) was > 128 µg/mL, the MIC90 [10] was 12.5 µg/mL (≈ 16.4 µM) and the CC50 at 72 h [11] was 64 µg/mL (≈ 83.8 µM). For the same compound, the MIC90 (Enterococcus faecalis [12]) was 128 µg/mL (≈ 168 µM), the MIC90 [13] was 128 µg/mL (≈ 168 µM) and the MIC90 (Enterobacter cloacae) was 32 µg/mL (≈ 41.9 µM). It also gave an MIC90 (Klebsiella pneumoniae [14]) of 32 µg/mL (≈ 41.9 µM), an MIC90 (Escherichia coli [15]) of 4 µg/mL (≈ 5.24 µM) and an MIC90 (Providencia rettgeri) of 64 µg/mL (≈ 83.8 µM). The MIC90 (Pseudomonas aeruginosa) was 64 µg/mL (≈ 83.8 µM), the MIC90 (Klebsiella aerogenes) was 64 µg/mL (≈ 83.8 µM) and the MIC90 [16] was 128 µg/mL (≈ 168 µM). It also gave an MIC90 (Proteus mirabilis) of 64 µg/mL (≈ 83.8 µM).
